Test results published in ChEMBL document CHEMBL1821656, “Design, synthesis, and evaluation of inhibitors of Norwalk virus 3C protease” (Bioorg Med Chem Lett, 2011).

How the values were obtained:
[1] = (§1) Inhibition of recombinant Norwalk virus 3C protease using Edans-EPDFHLQGPEDLAK-Dabcyl as substrate preincubated for 30 mins measured for 30 mins by spectrofluorometry
How it was run: (§2)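 Enzyme (final 2.5 μM) was held at 30 °C in pH 8.0 sodium phosphate (50 mM) containing 120 mM NaCl and 6 mM DTT. The fluorescence increase was monitored 30 min at 360/460 nm excitation/emission.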

Norwalk virus [2] = test: Inhibition of recombinant Norwalk virus 3C protease using Edans-EPDFHLQGPEDLAK-Dabcyl as substrate at [compound]/[substrate] ratio of 25 preincubated for 30 mins measured for 30 mins by spectrofluorometry; set-up: concentration or dose not given beside the values
[3] = Cytotoxicity against human HG23 cells after 48 hrs; type: cell-based; conditions: read-out: TD50
How it was run: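 HG23 cells carrying the Norwalk replicon were used 1 day after plating at 80-90% confluence. They were exposed for 48 hr to compound at 0 (DMSO mock) to 320 μM. Viability was measured with a commercial cytotoxicity kit, and the median toxic dose (TD50) was calculated.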

[4] = Cytotoxicity against mouse […] cells after 12 to 24 hrs relative to ribavirin; type: cell-based; conditions: read-out: TD50 (the source's name)
Norwalk virus [5] = test: as §1; how it was run: as §2
Norwalk virus [6] = test: Antiviral activity against Norwalk virus in NV replicon-harboring HG23 cells assessed as inhibition of viral replication after 24 hrs by analyzing NV genome level using qRT-PCR; type: functional; conditions: HG23, 24 h, read-out: ED50 (the source's name)
How it was run: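 HG23 cells (stably harbouring NV replicon), 1 day old and 80–90% confluent, treated with compound at 0 (DMSO mock) to 320 μM. NV genome levels quantified by qRT-PCR after 24 h of treatment.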

| inhibition (Norwalk virus [2]) [%] | SMILES | IC50 [1] [µM] | other results |
| --- | --- | --- | --- |
| – | CC(C)C[C@H](NC(=O)N1CCOCC1)C(=O)N[C@H](C=O)CC1CCNC1=O (stereo partly specified) | 7.2 | – |
| < 25 | CCCC[C@H](NC(=O)CNC(=O)OCc1ccccc1)C(=O)N[C@H](CO)CC1CCNC1=O (stereo partly specified) | – | – |
| – | CC[C@@H](C)[C@H](NC(=O)CNC(=O)OCc1ccccc1)C(=O)N[C@H](C=O)CC1CCNC1=O (stereo partly specified) | 7.5 | – |
| – | CC(C)C[C@H](NC(=O)OCc1ccccc1)C(=O)N[C@H](C=O)CC1CCNC1=O (stereo partly specified) | 1.82 | CC50 at 48 h [3]: > 320 µM; CC50 [4]: > 320 µM; inhibition (Norwalk virus [5]): Dose-dependent effect |
| – | CCCC[C@H](NC(=O)CNC(=O)OCc1ccccc1)C(=O)N[C@H](C=O)CC1CCNC1=O (stereo partly specified) | 0.87 | – |
| – | CC(C)C[C@H](NC(=O)CNC(=O)OCc1ccccc1)C(=O)N[C@H](C=O)CC1CCNC1=O (stereo partly specified) | 1.45 | CC50 at 48 h [3]: > 320 µM; CC50 [4]: > 320 µM; EC50 (Norwalk virus [6]): 7.8 µM |
| < 25 | O=C[C@H](CC1CCNC1=O)NC(=O)[C@H](Cc1ccccc1)NC(=O)N1CCOCC1 (stereo partly specified) | – | – |
| < 25 | CC(C)C[C@H](NC(=O)OCc1ccccc1)C(=O)N[C@@H](CC1CCNC1=O)C(=O)C(=O)NC(C)C (stereo partly specified) | – | – |
| < 25 | CC(C)C[C@H](NC(=O)CNC(=O)OCc1ccccc1)C(=O)N[C@H](CO)CC1CCNC1=O (stereo partly specified) | – | – |
| < 25 | CC(C)C[C@H](NC(=O)OCc1ccccc1)C(=O)N[C@H](CO)CC1CCNC1=O (stereo partly specified) | – | – |
